Results taken from ChEMBL document CHEMBL5385966, “Synthesis and biological evaluation of new naphthalimide-thiourea derivatives as potent antimicrobial agents active against multidrug-resistant Staphylococcus aureus and Mycobacterium tuberculosis” (RSC Med Chem, 2024).
In brackets after ≈: the same amount, converted by molar mass. Activity calls are given as the source filed them. No cut-off for these calls is given here.

Columns and labels:
[1] = tested on: Mycolicibacterium fortuitum; assay: Antimycobacterial activity against Mycobacterium fortuitum ATCC 6841 assessed as bacterial growth inhibition incubated for 72 hrs by resazurin dye based broth microdilution method; assay type: functional, organism-based
Summary of the method: (§1)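 Broth microdilution in Middlebrook 7H9 with 10% ADC-Tween-80 (0.2% glycerol, 0.05% Tween-80), inoculum ~10⁶ cfu/mL. Compounds came from 10 mg/mL DMSO stocks and were tested as two-fold serial dilutions at 37 °C, 7 days for M. tuberculosis H37Rv and 72 h for NTM. Growth was read visually with PrestoBlue resazurin dye; MIC was the lowest concentration preventing growth. Triplicate determinations, each in duplicate.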

Escherichia coli = assay: Antibacterial activity against Escherichia coli ATCC 25922 assessed as bacterial growth inhibition incubated for 16 to 18 hrs by CLSI based antibiotic susceptibility testing method; assay type: functional, organism-based; details: time 16-18 hrs
Summary of the method: (§2)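 Broth microdilution in cation-adjusted Mueller-Hinton broth. Compounds were tested at […], with levofloxacin as reference and medium-only controls. Plates were incubated at 37 °C for 16-18 h. MIC was the lowest concentration with no visible growth; three independent determinations, each in duplicate.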

[2] = tested on: Mycobacteroides abscessus; assay: Antimycobacterial activity against Mycobacterium abscessus ATCC 19977 assessed as bacterial growth inhibition incubated for 72 hrs by resazurin dye based broth microdilution method; assay type: functional, organism-based; summary of the method: as §1
Pseudomonas aeruginosa = assay: Antibacterial activity against Pseudomonas aeruginosa ATCC 27853 assessed as bacterial growth inhibition incubated for 16 to 18 hrs by CLSI based antibiotic susceptibility testing method; assay type: functional, organism-based; details: time 16-18 hrs; summary of the method: as §2
Acinetobacter baumannii = assay: Antibacterial activity against Acinetobacter baumannii BAA 1605 assessed as bacterial growth inhibition incubated for 16 to 18 hrs by CLSI based antibiotic susceptibility testing method; assay type: functional, organism-based; details: time 16-18 hrs; summary of the method: as §2
Staphylococcus aureus = assay: Antibacterial activity against Staphylococcus aureus ATCC 29213 assessed as bacterial growth inhibition incubated for 16 to 18 hrs by CLSI based antibiotic susceptibility testing method; assay type: functional; details: time 16-18 hrs; summary of the method: as §2
[3] = tested on: Mycobacterium tuberculosis; assay: Antimycobacterial activity against Mycobacterium tuberculosis H37Rv ATCC 27294 assessed as bacterial growth inhibition incubated for 7 days by resazurin dye based broth microdilution method; assay type: functional; details: H37Rv ATCC 27294, 168 h, time 7 day; summary of the method: as §1
Mycobacteroides chelonae = assay: Antimycobacterial activity against Mycobacteroides chelonae ATCC 35752 assessed as bacterial growth inhibition incubated for 72 hrs by resazurin dye based broth microdilution method; assay type: functional, organism-based; summary of the method: as §1
Klebsiella pneumoniae = assay: Antibacterial activity against Klebsiella pneumoniae BAA 1705 assessed as bacterial growth inhibition incubated for 16 to 18 hrs by CLSI based antibiotic susceptibility testing method; assay type: functional, organism-based; details: time 16-18 hrs; summary of the method: as §2

Structure (SMILES) | growth inhibition (GI) [1] | growth inhibition (GI) (Escherichia coli) | growth inhibition (GI) [2] | growth inhibition (GI) (Pseudomonas aeruginosa) | growth inhibition (GI) (Acinetobacter baumannii) | MIC (Staphylococcus aureus) | MIC [3] | growth inhibition (GI) (Mycobacteroides chelonae) | growth inhibition (GI) (Klebsiella pneumoniae)
O=C(CCN1C(=O)c2cccc3cccc(c23)C1=O)N1CCN(C(=S)Nc2ccc(Cl)cc2)CC1 | inactive | inactive | inactive | inactive | inactive | > 64 µg/mL | 64 µg/mL (≈ 126 µM) | inactive | inactive
Cc1ccc(NC(=S)N2CCN(C(=O)CN3C(=O)c4cccc5cccc(c45)C3=O)CC2)cc1 | inactive | inactive | inactive | inactive | inactive | > 64 µg/mL | 64 µg/mL (≈ 135 µM) | inactive | inactive
O=C(CN1C(=O)c2cccc3cccc(c23)C1=O)N1CCN(C(=S)Nc2cccc(Cl)c2)CC1 | inactive | inactive | inactive | inactive | inactive | > 64 µg/mL | 32 µg/mL (≈ 64.9 µM) | inactive | inactive
O=C1c2cccc3cccc(c23)C(=O)N1CCN1CCN(C(=S)Nc2ccc(Cl)c(Cl)c2)CC1 | inactive | inactive | inactive | inactive | inactive | > 64 µg/mL | > 64 µg/mL | inactive | inactive
COc1ccc(NC(=S)N2CCN(CCN3C(=O)c4cccc5cccc(c45)C3=O)CC2)cc1 | inactive | inactive | inactive | inactive | inactive | > 64 µg/mL | > 64 µg/mL | inactive | inactive
O=C(CN1C(=O)c2cccc3cccc(c23)C1=O)N1CCN(C(=S)Nc2ccc(Cl)cc2)CC1 | inactive | inactive | inactive | inactive | inactive | > 64 µg/mL | 8 µg/mL (≈ 16.2 µM) | inactive | inactive
NCC[C@H](O)C(=O)N[C@@H]1C[C@H](N)[C@@H](O[C@H]2O[C@H](CN)[C@@H](O)[C@H](O)[C@H]2O)[C@H](O)[C@H]1O[C@H]1O[C@H](CO)[C@@H](O)[C@H](N)[C@H]1O [AMIKACIN] | inactive | – | inactive | – | – | – | 0.5 µg/mL (≈ 0.854 µM) | inactive | –
CO[C@H]1/C=C/O[C@@]2(C)Oc3c(C)c(O)c4c(O)c(c(/C=N/N5CCN(C)CC5)c(O)c4c3C2=O)NC(=O)/C(C)=C\C=C\[C@H](C)[C@H](O)[C@@H](C)[C@@H](O)[C@@H](C)[C@H](OC(C)=O)[C@@H]1C [RIFAMPIN] | inactive | – | inactive | – | – | – | 0.03 µg/mL (≈ 0.0365 µM) | inactive | –
CN[C@@H]1[C@H](O[C@H]2[C@H](O[C@H]3[C@H](O)[C@@H](O)[C@H](N=C(N)N)[C@@H](O)[C@@H]3N=C(N)N)O[C@@H](C)[C@]2(O)C=O)O[C@@H](CO)[C@H](O)[C@H]1O [STREPTOMYCIN] | inactive | – | inactive | – | – | – | 1 µg/mL (≈ 1.72 µM) | inactive | –
CC[C@@H](CO)NCCN[C@@H](CC)CO [ETHAMBUTOL] | inactive | – | inactive | – | – | – | 2 µg/mL (≈ 9.79 µM) | inactive | –
NNC(=O)c1ccncc1 [ISONIAZID] | inactive | – | inactive | – | – | – | 0.03 µg/mL (≈ 0.219 µM) | inactive | –
